Assay results taken from ChEMBL document CHEMBL1144182, “Antimicrobial and cytotoxic arylazoenamines. Part III: antiviral activity of selected classes of arylazoenamines” (Bioorg Med Chem, 2008).
Converted amounts (≈) assume the structure as drawn. The source made the active and inactive calls. How the calls were made is not given here.

Tests used:
[1] = Cytotoxicity against mock-infected african green monkey Vero76 cells assessed as reduction in cell viability after 96 hrs by MTT assay; type: cell-based, Vero; conditions: chlorocebus sabaeus
[2] = tested on: Poliovirus 1; assay: Antiviral activity against Sb1 virus infected in Vero76 cells assessed as reduction in virus plaque formation after 4 days by MTT assay; type: functional, organism-based; conditions: Enterovirus C, Sabin, Vero 76, 96 h
[3] = tested on: Bovine viral diarrhea virus 1; assay: Antiviral activity against BVDV infected in MDBK cells assessed as protection against virus-induced cytopathogenicity after 4 days by MTT assay; type: functional, organism-based; conditions: Bovine viral diarrhea virus isolates and strains, 96 h
Outline: (§1)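 MDBK (BVDV) or BHK-21 (YFV) cells were seeded at 3 × 10^4 or 5 × 10^4 cells/well respectively and grown overnight to confluent monolayers at 37 °C in 5% CO2. Monolayers were infected at m.o.i. 0.01 in serum-free medium. After 1 h, MEM Earle's with 1% FCS was added, with or without serial compound dilutions. After 3–4 days at 37 °C, viability was read by MTT. EC50 was taken as 50% protection from virus-induced cytopathogenicity.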

[4] = tested on: Vaccinia virus; assay: Antiviral activity against VV infected in Vero76 cells assessed as reduction in virus plaque formation after 4 days by MTT assay; type: functional, organism-based; conditions: Orthopoxvirus vaccinia; Vero 76
[5] = tested on: Respiratory syncytial virus; assay: Antiviral activity against RSV infected in Vero76 cells assessed as reduction in virus plaque formation after 4 days by MTT assay; type: functional, organism-based; conditions: human respiratory syncytial virus, Vero 76, 96 h
[6] = tested on: Human immunodeficiency virus 1; assay: Antiviral activity against HIV1 infected in MT4 cells assessed as virus-induced cytopathogenicity after 4 days; type: functional, organism-based
[7] = Cytotoxicity against mock-infected BHK cells assessed as reduction in cell viability after 96 hrs by MTT assay; type: cell-based, Mesocricetus auratus; conditions: hamster
Outline: (§2)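 Cytotoxicity run in parallel with the antiviral assays. MDBK seeded at 6 × 10^5 and BHK at 1 × 10^6 cells/mL in maintenance medium with or without serial compound dilutions. Incubated 48–96 h at 37 °C, 5% CO2, then viability read by MTT. CC50 is the concentration reducing mock-infected cell viability by 50%.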

[8] = tested on: Vesicular stomatitis virus; assay: Antiviral activity against VSV infected in Vero76 cells assessed as reduction in virus plaque formation after 4 days by MTT assay; type: functional, organism-based; conditions: Vero 76
[9] = tested on: Mammalian orthoreovirus 1; assay: Antiviral activity against Reo virus 1 infected in BHK21 cells assessed as protection against virus-induced cytopathogenicity after 4 days by MTT assay; type: functional, organism-based; conditions: Mammalian orthoreovirus 1, BHK-21, 96 h
[10] = Cytotoxicity against mock-infected MDBK cells assessed as reduction in cell viability after 96 hrs by MTT assay; type: cell-based, Bos taurus; conditions: cattle; outline: as §2
[11] = Cytotoxicity against mock-infected human MT4 cells assessed as reduction in cell viability after 96 hrs by MTT assay; type: cell-based
Outline: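 Exponentially growing MT-4 cells seeded at 1 × 10^5 cells/mL in RPMI-1640 with 10% FCS, penicillin and streptomycin, with or without serial compound dilutions. Incubated at 37 °C, 5% CO2; viability read by MTT after 96 h. CC50 is the concentration reducing mock-infected cell viability by 50%.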

[12] = tested on: Coxsackievirus B2; assay: Antiviral activity against CVB2 infected in Vero76 cells assessed as reduction in virus plaque formation after 4 days by MTT assay; type: functional, organism-based; conditions: Enterovirus B, Vero 76, 96 h
[13] = tested on: Yellow fever virus; assay: Antiviral activity against YFV infected in BHK21 cells assessed as protection against virus-induced cytopathogenicity after 4 days by MTT assay; type: functional, organism-based; conditions: BHK-21, 96 h; outline: as §1
[14] = tested on: Candida; assay: Antimicrobial activity against Candida
[15] = tested on: Pseudomonas aeruginosa; assay: Antimicrobial activity against Pseudomonas aeruginosa; type: functional

| SMILES | CC50 at 96 h [1] | EC50 [2] | EC50 [3] | Activity [4] | EC50 [5] | Activity [6] | CC50 at 96 h [7] | Activity [8] | EC50 [9] | CC50 at 96 h [10] | CC50 at 96 h [11] | EC50 [12] | EC50 [13] | MIC [14] | MIC [15] |
| --- | --- | --- | --- | --- | --- | --- | --- | --- | --- | --- | --- | --- | --- | --- | --- |
| Fc1ccc(/N=N\C2=C3CCCCN3CCC2)cc1 | > 100 µM | > 100 µM | > 56 µM | inactive | > 100 µM | inactive | > 100 µM | inactive | 34 µM | 56 µM | 94 µM | 27 µM | 100 µM | – | – |
| Clc1ccc(COC(Cn2ccnc2)c2ccc(Cl)cc2Cl)c(Cl)c1.O=[N+]([O-])O (stereo not drawn) [MICONAZOLE NITRATE] | – | – | – | – | – | – | – | – | – | – | – | – | – | 0.25 µg/mL | – |
| CCn1cc(C(=O)O)c(=O)c2cc(F)c(N3CCNCC3)cc21 [NORFLOXACIN] | – | – | – | – | – | – | – | – | – | – | – | – | – | – | 4 µg/mL (≈ 12.5 µM) |
| CN1C=C(/N=N/c2ccc(Br)cc2)CCC1 | 100 µM | > 100 µM | 60 µM | inactive | 18 µM | inactive | > 100 µM | inactive | 76 µM | > 100 µM | 83 µM | > 100 µM | 100 µM | – | – |
